Test results published in ChEMBL document CHEMBL5303300, “EUbOPEN Chemogenomics Library - Multiplex” (2023).
Values joined by “and” are separate entries in the source; they are usually repeats but may differ in a detail not shown here. Identical values can stand only once.

Test system: HEK-293T
Experiment: Multiplex assay against HEK293T
Assay type: toxicity, cell-based
Details: human, number of replicates 2
Procedure, shortened: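 Tubulin, mitochondrial-mass and membrane-permeability phenotypes are per cents of healthy-nucleus cells. Cells were gated by CellPathfinder machine learning into Hoechst high-intensity objects or normal cells, normal cells into healthy, pyknosed or fragmented nuclei, and pyknosed cells into mitotic or apoptotic. Before that, live cells stained at seeding with Hoechst33342, BioTracker Green Microtubule Cytoskeleton Dye, MitoTracker Red and Annexin V Alexa Fluor 680 were imaged on a CQ1 microscope at 37°C and 5% CO2 after compound addition.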

[1] = 12 h, 1 µM, compound concentration 1 uM
[2] = 12 h, 10 µM, compound concentration 10 uM
[3] = 24 h, 1 µM, compound concentration 1 uM
[4] = 24 h, 10 µM, compound concentration 10 uM
[5] = 48 h, 1 µM, compound concentration 1 uM
[6] = 48 h, 10 µM, compound concentration 10 uM

Cc1ccc2c(c1CCC(=O)O)CC[C@@H](NS(=O)(=O)c1ccc(Cl)cc1)C2 [TERUTROBAN]
Population Apoptotic (%) [1]: 59% and 56%
Population Fragmented Nuclei (%) [1]: 2% and 4%
Population Healthy Nuclei (%) [1]: 81%
Population Hoechst High Intensity Objects (%) [1]: 7%
Population Membrane Permeable-Phenotype (%) [1]: 3% and 2%
Population Mitochondria Different-Phenotype (%) [1]: 20% and 14%
Population Mitotic Cells (%) [1]: 40% and 43%
Population Normal (%) [1]: 92%
Population Pyknosed Nuclei (%) [1]: 15% and 14%
Population Tubulin-Different-Phenotype (%) [1]: 47%
Total Cell Count [1]: 534 and 671
Population Apoptotic (%) [2]: 55% and 71%
Population Fragmented Nuclei (%) [2]: 5% and 3%
Population Healthy Nuclei (%) [2]: 77% and 81%
Population Hoechst High Intensity Objects (%) [2]: 8%
Population Membrane Permeable-Phenotype (%) [2]: 4% and 1%
Population Mitochondria Different-Phenotype (%) [2]: 24% and 20%
Population Mitotic Cells (%) [2]: 44% and 28%
Population Normal (%) [2]: 91%
Population Pyknosed Nuclei (%) [2]: 17% and 15%
Population Tubulin-Different-Phenotype (%) [2]: 70% and 50%
Total Cell Count [2]: 599 and 487
Population Apoptotic (%) [3]: 65% and 40%
Population Fragmented Nuclei (%) [3]: 7% and 6%
Population Healthy Nuclei (%) [3]: 81% and 86%
Population Hoechst High Intensity Objects (%) [3]: 6% and 9%
Population Membrane Permeable-Phenotype (%) [3]: 3%
Population Mitochondria Different-Phenotype (%) [3]: 6% and 5%
Population Mitotic Cells (%) [3]: 35% and 59%
Population Normal (%) [3]: 93% and 90%
Population Pyknosed Nuclei (%) [3]: 10% and 6%
Population Tubulin-Different-Phenotype (%) [3]: 30% and 25%
Total Cell Count [3]: 837 and 1016
Population Apoptotic (%) [4]: 58% and 52%
Population Fragmented Nuclei (%) [4]: 9% and 6%
Population Healthy Nuclei (%) [4]: 79% and 84%
Population Hoechst High Intensity Objects (%) [4]: 8% and 9%
Population Membrane Permeable-Phenotype (%) [4]: 2% and 3%
Population Mitochondria Different-Phenotype (%) [4]: 9% and 7%
Population Mitotic Cells (%) [4]: 41% and 47%
Population Normal (%) [4]: 91% and 90%
Population Pyknosed Nuclei (%) [4]: 11% and 9%
Population Tubulin-Different-Phenotype (%) [4]: 44% and 35%
Total Cell Count [4]: 911 and 714
Population Apoptotic (%) [5]: 11%
Population Fragmented Nuclei (%) [5]: 12% and 9%
Population Healthy Nuclei (%) [5]: 82% and 86%
Population Hoechst High Intensity Objects (%) [5]: 7% and 9%
Population Membrane Permeable-Phenotype (%) [5]: 4% and 7%
Population Mitochondria Different-Phenotype (%) [5]: 0% and 1%
Population Mitotic Cells (%) [5]: 88%
Population Normal (%) [5]: 92% and 90%
Population Pyknosed Nuclei (%) [5]: 4% and 3%
Population Tubulin-Different-Phenotype (%) [5]: 12% and 11%
Total Cell Count [5]: 2114 and 2407
Population Apoptotic (%) [6]: 26% and 21%
Population Fragmented Nuclei (%) [6]: 14% and 10%
Population Healthy Nuclei (%) [6]: 80% and 86%
Population Hoechst High Intensity Objects (%) [6]: 9% and 8%
Population Membrane Permeable-Phenotype (%) [6]: 6% and 5%
Population Mitochondria Different-Phenotype (%) [6]: 1%
Population Mitotic Cells (%) [6]: 73% and 78%
Population Normal (%) [6]: 90% and 91%
Population Pyknosed Nuclei (%) [6]: 5% and 3%
Population Tubulin-Different-Phenotype (%) [6]: 20% and 15%
Total Cell Count [6]: 1958 and 1618
